ChEMBL document CHEMBL1140412, “F-18 stilbenes as PET imaging agents for detecting beta-amyloid plaques in the brain” (J Med Chem, 2005)
pKi: −log10 of the molar value.

How the values were obtained:
[1] = biological target: Amyloid-beta precursor protein (Homo sapiens, UniProt P05067); assay: Inhibition constant for I-125-IMPY binding to amyloid plaques in Alzheimers disease brain homogenates; assay type: tissue-based
Outline: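 Competition binding in pooled postmortem AD cortical homogenates (dissected gray/white matter, ~100 mg wet tissue/ml PBS pH 7.4; 20-50 μg per tube). [¹²⁵I]IMPY at 0.04-0.06 nM; inhibitors 10^-5-10^-10 M in PBS with 0.1% BSA. Nonspecific binding with 600 nM IMPY. Incubated 2 hr at 37°C, GF/B filtration, PBS washes, gamma counting. Ki from nonlinear regression.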

[2] = Biodistribution in ICR mouse lung 2 min. after iv injection of [18F]-compound in 0.1% bovine serum albumin solution, n = 3; assay type: ADME, organism-based; conditions: in vivo
Outline: (§1)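 Male ICR mice (22-25 g) under isoflurane anesthesia received 0.15 mL of 0.1% BSA solution containing 5-10 μCi [¹⁸F]tracer by tail-vein injection; n = 3 per time point. Killed by cervical dislocation, organs removed, weighed and gamma-counted. %dose/g derived from sample counts vs. diluted initial dose; blood total activity assumed as 7% of body weight. Mean ± SD.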

[3] = Biodistribution in ICR mouse kidney 30 min. after iv injection of [18F]-compound in 0.1% bovine serum albumin solution, n = 3; assay type: ADME, organism-based; conditions: in vivo, 0.5 h; outline: as §1
[4] = Biodistribution in ICR mouse skin 2 hr after iv injection of [18F]-compound in 0.1% bovine serum albumin solution, n = 3; assay type: ADME, organism-based, Zone of skin; conditions: in vivo; outline: as §1
[5] = Biodistribution in ICR mouse liver 2 hr after iv injection of [18F]-compound in 0.1% bovine serum albumin solution, n = 3; assay type: ADME, organism-based; conditions: in vivo; outline: as §1
[6] = Biodistribution in ICR mouse lung 30 min. after iv injection of [18F]-compound in 0.1% bovine serum albumin solution, n = 3; assay type: ADME, organism-based; conditions: in vivo, 0.5 h; outline: as §1
[7] = Biodistribution in ICR mouse muscle 2 min. after iv injection of [18F]-compound in 0.1% bovine serum albumin solution, n = 3; assay type: ADME, organism-based, Muscle tissue; conditions: in vivo; outline: as §1
[8] = Biodistribution in ICR mouse blood 2 hr after iv injection of [18F]-compound in 0.1% bovine serum albumin solution, n = 3; assay type: ADME, organism-based; conditions: in vivo; outline: as §1
[9] = Biodistribution in ICR mouse heart 2 hr after iv injection of [18F]-compound in 0.1% bovine serum albumin solution, n = 3; assay type: ADME, organism-based; conditions: in vivo; outline: as §1
[10] = Biodistribution in ICR mouse brain 30 min. after iv injection of [18F]-compound in 0.1% bovine serum albumin solution, n = 3; assay type: ADME, organism-based; conditions: in vivo, 0.5 h; outline: as §1
[11] = Biodistribution in ICR mouse muscle 2 hr after iv injection of [18F]-compound in 0.1% bovine serum albumin solution, n = 3; assay type: ADME, organism-based, Muscle tissue; conditions: in vivo; outline: as §1
[12] = Biodistribution in ICR mouse kidney 2 min. after iv injection of [18F]-compound in 0.1% bovine serum albumin solution, n = 3; assay type: ADME, organism-based; conditions: in vivo; outline: as §1
[13] = Biodistribution in ICR mouse liver 2 min. after iv injection of [18F]-compound in 0.1% bovine serum albumin solution, n = 3; assay type: ADME, organism-based; conditions: in vivo; outline: as §1
[14] = Biodistribution in ICR mouse blood 1 hr after iv injection of [18F]-compound in 0.1% bovine serum albumin solution, n = 3; assay type: ADME, organism-based; conditions: in vivo; outline: as §1
[15] = Biodistribution in ICR mouse bone 1 hr after iv injection of [18F]-compound in 0.1% bovine serum albumin solution, n = 3; assay type: ADME, organism-based, Bone element; conditions: in vivo; outline: as §1
[16] = Biodistribution in ICR mouse blood 30 min. after iv injection of [18F]-compound in 0.1% bovine serum albumin solution, n = 3; assay type: ADME, organism-based; conditions: in vivo, 0.5 h; outline: as §1
[17] = Biodistribution in ICR mouse spleen 1 hr after iv injection of [18F]-compound in 0.1% bovine serum albumin solution, n = 3; assay type: ADME, organism-based; conditions: in vivo; outline: as §1
[18] = Biodistribution in ICR mouse spleen 2 min. after iv injection of [18F]-compound in 0.1% bovine serum albumin solution, n = 3; assay type: ADME, organism-based; conditions: in vivo; outline: as §1
[19] = Biodistribution in ICR mouse heart 2 min. after iv injection of [18F]-compound in 0.1% bovine serum albumin solution, n = 3; assay type: ADME, organism-based; conditions: in vivo; outline: as §1
[20] = Biodistribution in ICR mouse kidney 1 hr after iv injection of [18F]-compound in 0.1% bovine serum albumin solution, n = 3; assay type: ADME, organism-based; conditions: in vivo; outline: as §1
[21] = Biodistribution in ICR mouse muscle 1 hr after iv injection of [18F]-compound in 0.1% bovine serum albumin solution, n = 3; assay type: ADME, organism-based, Muscle tissue; conditions: in vivo; outline: as §1
[22] = Biodistribution in ICR mouse skin 1 hr after iv injection of [18F]-compound in 0.1% bovine serum albumin solution, n = 3; assay type: ADME, organism-based, Zone of skin; conditions: in vivo; outline: as §1
[23] = Biodistribution in ICR mouse liver 30 min. after iv injection of [18F]-compound in 0.1% bovine serum albumin solution, n = 3; assay type: ADME, organism-based; conditions: in vivo, 0.5 h; outline: as §1
[24] = Biodistribution in ICR mouse skin 2 min. after iv injection of [18F]-compound in 0.1% bovine serum albumin solution, n = 3; assay type: ADME, organism-based, Zone of skin; conditions: in vivo; outline: as §1
[25] = Biodistribution in ICR mouse muscle 30 min. after iv injection of [18F]-compound in 0.1% bovine serum albumin solution, n = 3; assay type: ADME, organism-based, Muscle tissue; conditions: in vivo, 0.5 h; outline: as §1
[26] = Biodistribution in ICR mouse spleen 2 hr after iv injection of [18F]-compound in 0.1% bovine serum albumin solution, n = 3; assay type: ADME, organism-based; conditions: in vivo; outline: as §1
[27] = Biodistribution in ICR mouse heart 30 min. after iv injection of [18F]-compound in 0.1% bovine serum albumin solution, n = 3; assay type: ADME, organism-based; conditions: in vivo, 0.5 h; outline: as §1
[28] = Biodistribution in ICR mouse lung 2 hr after iv injection of [18F]-compound in 0.1% bovine serum albumin solution, n = 3; assay type: ADME, organism-based; conditions: in vivo; outline: as §1
[29] = Biodistribution in ICR mouse bone 2 min. after iv injection of [18F]-compound in 0.1% bovine serum albumin solution, n = 3; assay type: ADME, organism-based, Bone element; conditions: in vivo; outline: as §1
[30] = Biodistribution in ICR mouse lung 1 hr after iv injection of [18F]-compound in 0.1% bovine serum albumin solution, n = 3; assay type: ADME, organism-based; conditions: in vivo; outline: as §1
[31] = Biodistribution in ICR mouse brain 1 hr after iv injection of [18F]-compound in 0.1% bovine serum albumin solution, n = 3; assay type: ADME, organism-based; conditions: in vivo; outline: as §1
[32] = Biodistribution in ICR mouse liver 1 hr after iv injection of [18F]-compound in 0.1% bovine serum albumin solution, n = 3; assay type: ADME, organism-based; conditions: in vivo; outline: as §1
[33] = Biodistribution in ICR mouse kidney 2 hr after iv injection of [18F]-compound in 0.1% bovine serum albumin solution, n = 3; assay type: ADME, organism-based; conditions: in vivo; outline: as §1
[34] = Biodistribution in ICR mouse heart 1 hr after iv injection of [18F]-compound in 0.1% bovine serum albumin solution, n = 3; assay type: ADME, organism-based; conditions: in vivo; outline: as §1
[35] = Biodistribution in ICR mouse blood 2 min. after iv injection of [18F]-compound in 0.1% bovine serum albumin solution, n = 3; assay type: ADME, organism-based; conditions: in vivo; outline: as §1
[36] = Biodistribution in ICR mouse spleen 30 min. after iv injection of [18F]-compound in 0.1% bovine serum albumin solution, n = 3; assay type: ADME, organism-based; conditions: in vivo, 0.5 h; outline: as §1
[37] = Biodistribution in ICR mouse brain 2 hr after iv injection of [18F]-compound in 0.1% bovine serum albumin solution, n = 3; assay type: ADME, organism-based; conditions: in vivo; outline: as §1
[38] = Biodistribution in ICR mouse skin 30 min. after iv injection of [18F]-compound in 0.1% bovine serum albumin solution, n = 3; assay type: ADME, organism-based, Zone of skin; conditions: in vivo, 0.5 h; outline: as §1
[39] = Biodistribution in ICR mouse bone 2 hr after iv injection of [18F]-compound in 0.1% bovine serum albumin solution, n = 3; assay type: ADME, organism-based, Bone element; conditions: in vivo; outline: as §1
[40] = Biodistribution in ICR mouse brain 2 min. after iv injection of [18F]-compound in 0.1% bovine serum albumin solution, n = 3; assay type: ADME, organism-based; conditions: in vivo; outline: as §1
[41] = Biodistribution in ICR mouse bone 30 min. after iv injection of [18F]-compound in 0.1% bovine serum albumin solution, n = 3; assay type: ADME, organism-based, Bone element; conditions: in vivo, 0.5 h; outline: as §1

Sequence of Amyloid-beta precursor protein (P05067 whole entry): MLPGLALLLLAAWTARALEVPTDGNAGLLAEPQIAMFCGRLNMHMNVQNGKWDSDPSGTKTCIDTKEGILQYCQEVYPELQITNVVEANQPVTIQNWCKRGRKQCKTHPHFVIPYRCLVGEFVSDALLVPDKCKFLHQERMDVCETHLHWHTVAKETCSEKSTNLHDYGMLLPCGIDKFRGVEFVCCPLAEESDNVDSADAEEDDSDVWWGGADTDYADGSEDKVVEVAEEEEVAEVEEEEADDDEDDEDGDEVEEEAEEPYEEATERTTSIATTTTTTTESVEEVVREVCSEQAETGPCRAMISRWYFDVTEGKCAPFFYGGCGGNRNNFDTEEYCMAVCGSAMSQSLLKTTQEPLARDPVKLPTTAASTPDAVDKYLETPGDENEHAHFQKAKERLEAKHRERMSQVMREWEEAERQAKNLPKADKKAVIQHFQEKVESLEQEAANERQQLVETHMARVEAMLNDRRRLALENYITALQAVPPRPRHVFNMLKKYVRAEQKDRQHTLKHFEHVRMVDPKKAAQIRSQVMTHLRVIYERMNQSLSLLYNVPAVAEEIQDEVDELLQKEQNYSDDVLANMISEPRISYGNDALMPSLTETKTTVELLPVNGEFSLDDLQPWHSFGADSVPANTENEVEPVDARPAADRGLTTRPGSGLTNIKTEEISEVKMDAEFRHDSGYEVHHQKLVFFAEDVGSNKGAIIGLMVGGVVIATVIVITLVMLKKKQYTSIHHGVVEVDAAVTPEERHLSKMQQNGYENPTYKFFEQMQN

## CNc1ccc(/C=C/c2ccc(OCC(CO)CO)cc2)cc1
[1]
  pKi: 7.49

## Nc1ccc(/C=C/c2ccc(OCC(CO)CF)cc2)cc1 (stereo not given)
[1]
  pKi: 7.82

## CN(C)c1ccc(/C=C/c2ccc(O)cc2)cc1
[1]
  pKi: 8.96

## CN(C)c1ccc(/C=C/c2ccc(OCC3COC(C)(C)OC3)cc2)cc1
[1]
  pKi: 7.23

## CNc1ccc(/C=C/c2ccc(OCC(CO)C[18F])cc2)cc1 (stereo not given)
[2]
  Biodistribution: 26.13 %Dose/g
[3]
  Biodistribution: 4.13 %Dose/g
[4]
  Biodistribution: 0.57 %Dose/g
[5]
  Biodistribution: 8.14 %Dose/g
[1]
  pKi: 8.30
[6]
  Biodistribution: 8.9 %Dose/g
[7]
  Biodistribution: 0.74 %Dose/g
[8]
  Biodistribution: 0.78 %Dose/g
[9]
  Biodistribution: 0.65 %Dose/g
[10]
  Biodistribution: 1.7 %Dose/g
[11]
  Biodistribution: 0.41 %Dose/g
[12]
  Biodistribution: 11.7 %Dose/g
[13]
  Biodistribution: 20.61 %Dose/g
[14]
  Biodistribution: 1.82 %Dose/g
[15]
  Biodistribution: 5.3 %Dose/g
[16]
  Biodistribution: 2.47 %Dose/g
[17]
  Biodistribution: 1.37 %Dose/g
[18]
  Biodistribution: 5.01 %Dose/g
[19]
  Biodistribution: 7.49 %Dose/g
[20]
  Biodistribution: 3.06 %Dose/g
[21]
  Biodistribution: 0.85 %Dose/g
[22]
  Biodistribution: 1.22 %Dose/g
[23]
  Biodistribution: 19.6 %Dose/g
[24]
  Biodistribution: 0.92 %Dose/g
[25]
  Biodistribution: 1.31 %Dose/g
[26]
  Biodistribution: 1.22 %Dose/g
[27]
  Biodistribution: 2.06 %Dose/g
[28]
  Biodistribution: 4.15 %Dose/g
[29]
  Biodistribution: 1.53 %Dose/g
[30]
  Biodistribution: 7.51 %Dose/g
[31]
  Biodistribution: 0.72 %Dose/g
[32]
  Biodistribution: 14.58 %Dose/g
[33]
  Biodistribution: 1.5 %Dose/g
[34]
  Biodistribution: 1.54 %Dose/g
[35]
  Biodistribution: 2.6 %Dose/g
[36]
  Biodistribution: 2.41 %Dose/g
[37]
  Biodistribution: 0.31 %Dose/g
[38]
  Biodistribution: 1.49 %Dose/g
[39]
  Biodistribution: 7.76 %Dose/g
[40]
  Biodistribution: 9.75 %Dose/g
[41]
  Biodistribution: 2.13 %Dose/g
